Source: ChEMBL document CHEMBL3994605, “Synthesis and biological evaluation of curcumin inspired indole analogues as tubulin polymerization inhibitors” (Eur J Med Chem, 2017)
Active and inactive are the calls of the source. The rule behind the calls is not given here.

How the values were obtained:
PC-3 [1] = experiment: Cell cycle arrest in human PC3 cells assessed as accumulation at G2/M phase at 5 uM after 24 hrs by propidium iodide staining based flow cytometry (reference value: 12.2 to 24.74%); assay type: functional
Outline: (§1)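 PC-3 cells were seeded at 1 × 10^5 cells/mL, attached 24 h, then treated 24 h. Cells were fixed overnight in 70% ethanol in PBS. Staining used propidium iodide ([…]) with RNase A ([…]) and 0.1% Triton X-100 for 30 min at 37 °C in the dark. About 10,000 events per sample were acquired by flow cytometry.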

PC-3 [2] = experiment: Induction of apoptosis in human PC3 cells assessed as pyknotic nuclei at 2.5 to 5 uM after 48 hrs by DAPI staining based fluorescence microscopic method; assay type: functional, cell-based
Outline: (§2)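 PC-3 cells were seeded at 25,000 per well and adhered overnight, then exposed 48 h. Cells were fixed in 4% neutral buffered formalin for 20 min and permeabilized with 0.2% Triton X for 5 min. DAPI (1 mg/mL) staining ran 10 min at room temperature, followed by fluorescence microscopy (ex 350, em 460 nm) at 200×.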

PC-3 [3] = experiment: Induction of mitochondrial membrane potential loss in human PC3 cells assessed as ratio of green to red fluorescence at 5 uM after 24 hrs by JC1 staining based spectrofluorometric method (reference value: 0.103); assay type: functional
PC-3 [4] = experiment: Cell cycle arrest in human PC3 cells assessed as accumulation at G2/M phase at 10 uM after 24 hrs by propidium iodide staining based flow cytometry (reference value: 12.2 to 24.74%); assay type: functional; outline: as §1
PC-3 [5] = experiment: Cell cycle arrest in human PC3 cells assessed as accumulation at subG1 phase at 5 uM after 24 hrs by propidium iodide staining based flow cytometry (reference value: 4.29 to 7.23%); assay type: functional; outline: as §1
PC-3 [6] = experiment: Cell cycle arrest in human PC3 cells assessed as accumulation at G2/M phase at 2.5 uM after 24 hrs by propidium iodide staining based flow cytometry (reference value: 12.2 to 24.74%); assay type: functional; outline: as §1
[7] = Inhibition of porcine brain tubulin polymerization assessed as reduction in incorporation of fluorescent reporter by fluorescence based assay; design: species or system Sus scrofa
Outline: (§3)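 Cell-free mix contained porcine brain tubulin (2 mg/mL) in 80 mM PIPES pH 6.9 with 2.0 mM MgCl2, 0.5 mM EGTA, 1.0 mM GTP and glycerol, with or without compound. Polymerization was tracked as a time-dependent fluorescence rise from reporter incorporation (ex 360, em 440 nm), with nocodazole as positive control. Inhibition was scored versus the untreated control. For IC50, the concentration giving 50% inhibition of assembly was used.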

PC-3 [8] = experiment: Cell cycle arrest in human PC3 cells assessed as accumulation at subG1 phase at 10 uM after 24 hrs by propidium iodide staining based flow cytometry (reference value: 4.29 to 7.23%); assay type: functional; outline: as §1
PC-3 [9] = experiment: Induction of apoptosis in human PC3 cells assessed as horse shoe shaped nuclei at 2.5 to 5 uM after 48 hrs by acridine orange/ethidium bromide staining based fluorescence microscopic method; assay type: functional, cell-based
Outline: (§4)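 PC-3 cells were plated at 25,000 per well, grown 24 h, then exposed 48 h. Cells were PBS-washed, stained with acridine orange and ethidium bromide ([…]), and imaged immediately by fluorescence microscopy (ex 488, em 550 nm) at 200×.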

PC-3 [10] = experiment: Induction of apoptosis in human PC3 cells assessed as chromatin condensation at 2.5 to 5 uM after 48 hrs by acridine orange/ethidium bromide staining based fluorescence microscopic method; assay type: functional, cell-based; outline: as §4
PC-3 [11] = experiment: Cell cycle arrest in human PC3 cells assessed as accumulation at subG1 phase at 2.5 uM after 24 hrs by propidium iodide staining based flow cytometry (reference value: 4.29 to 7.23%); assay type: functional; outline: as §1
PC-3 [12] = experiment: Induction of apoptosis in human PC3 cells assessed as cell membrane blebbing at 2.5 to 5 uM after 48 hrs by acridine orange/ethidium bromide staining based fluorescence microscopic method; assay type: functional; outline: as §4
PC-3 [13] = experiment: Potency index, ratio of curcumin IC50 to compound IC50 for human PC3 cells; assay type: functional
PC-3 [14] = experiment: Induction of apoptosis in human PC3 cells assessed as horse shoe shaped nuclei at 2.5 to 5 uM after 48 hrs by DAPI staining based fluorescence microscopic method; assay type: functional, cell-based; outline: as §2
MDA-MB-231 [15] = experiment: Antiproliferative activity against human MDA-MB-231 cells after 48 hrs by MTT assay; assay type: functional, cell-based; details: MDA-MB-231, 48 h
Outline: (§5)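 MTT read-out. Cells were seeded at 5 × 10^3 per well in DMEM or RPMI with 10% FBS and grown 24 h at 37 °C in CO2. Compound dilutions in medium, with vehicle control, were then added for 48 h. MTT (0.5 mg/mL in medium) was given for 4 h, formazan was dissolved in DMSO, and A570 was read. IC50 was taken from concentration–response curves as mean ± SD of three experiments run in triplicate.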

HGC-27 = experiment: Antiproliferative activity against human HGC27 cells after 48 hrs by MTT assay; assay type: functional, cell-based; details: HGC-27, 48 h; outline: as §5
DU-145 [16] = experiment: Antiproliferative activity against human DU145 cells after 48 hrs by MTT assay; assay type: functional, cell-based; details: DU-145, 48 h; outline: as §5
PC-3 [17] = experiment: Induction of apoptosis in human PC3 cells assessed as nuclear fragmentation at 2.5 to 5 uM after 48 hrs by DAPI staining based fluorescence microscopic method; assay type: functional, cell-based; outline: as §2
PC-3 [18] = experiment: Cell cycle arrest in human PC3 cells assessed as accumulation at G0/G1 phase at 2.5 uM after 24 hrs by propidium iodide staining based flow cytometry (reference value: 65.04 to 76.95%); assay type: functional; outline: as §1
PC-3 [19] = experiment: Cell cycle arrest in human PC3 cells assessed as accumulation at G0/G1 phase at 5 uM after 24 hrs by propidium iodide staining based flow cytometry (reference value: 65.04 to 76.95%); assay type: functional; outline: as §1
PC-3 [20] = experiment: Antiproliferative activity against human PC3 cells after 48 hrs by MTT assay; assay type: functional, cell-based; details: PC-3, 48 h; outline: as §5
MDA-MB-231 [21] = experiment: Potency index, ratio of curcumin IC50 to compound IC50 for human MDA-MB-231 cells; assay type: functional
4T1 = experiment: Antiproliferative activity against mouse 4T1 cells after 48 hrs by MTT assay; assay type: functional, cell-based; details: 4T1, 48 h; outline: as §5
A549 = experiment: Antiproliferative activity against human A549 cells after 48 hrs by MTT assay; assay type: functional, cell-based; details: A549, 48 h; outline: as §5
RWPE-1 = experiment: Antiproliferative activity against human RWPE1 cells after 48 hrs by MTT assay; assay type: cell-based; details: RWPE-1, 48 h; outline: as §5
BT-549 [22] = experiment: Antiproliferative activity against human BT549 cells after 48 hrs by MTT assay; assay type: functional, cell-based; details: BT-549, 48 h; outline: as §5
DU-145 [23] = experiment: Potency index, ratio of curcumin IC50 to compound IC50 for human DU145 cells; assay type: functional
PC-3 [24] = experiment: Cell cycle arrest in human PC3 cells assessed as accumulation at G0/G1 phase at 10 uM after 24 hrs by propidium iodide staining based flow cytometry (reference value: 65.04 to 76.95%); assay type: functional; outline: as §1
PC-3 [25] = experiment: Cell cycle arrest in human PC3 cells assessed as accumulation at S phase at 10 uM after 24 hrs by propidium iodide staining based flow cytometry (reference value: 3.3 to 5.58%); assay type: functional; outline: as §1
PC-3 [26] = experiment: Induction of apoptosis in human PC3 cells assessed as nuclear shrinkage at 2.5 to 5 uM after 48 hrs by DAPI staining based fluorescence microscopic method; assay type: functional, cell-based; outline: as §2
BT-549 [27] = experiment: Potency index, ratio of curcumin IC50 to compound IC50 for human BT549 cells; assay type: functional
PC-3 [28] = experiment: Induction of apoptosis in human PC3 cells assessed as chromatin condensation at 2.5 to 5 uM after 48 hrs by DAPI staining based fluorescence microscopic method; assay type: functional, cell-based; outline: as §2
PC-3 [29] = experiment: Induction of apoptosis in human PC3 cells assessed as destructive fragmentation of nuclei at 2.5 to 5 uM after 48 hrs by acridine orange/ethidium bromide staining based fluorescence microscopic method; assay type: functional, cell-based; outline: as §4
HeLa = experiment: Antiproliferative activity against human HeLa cells after 48 hrs by MTT assay; assay type: functional, cell-based; outline: as §5
PC-3 [30] = experiment: Cell cycle arrest in human PC3 cells assessed as accumulation at S phase at 2.5 uM after 24 hrs by propidium iodide staining based flow cytometry (reference value: 3.3 to 5.58%); assay type: functional; outline: as §1
PC-3 [31] = experiment: Cell cycle arrest in human PC3 cells assessed as accumulation at S phase at 5 uM after 24 hrs by propidium iodide staining based flow cytometry (reference value: 3.3 to 5.58%); assay type: functional; outline: as §1
Sus scrofa = species: Sus scrofa; experiment: Inhibition of porcine brain tubulin polymerization assessed as reduction in incorporation of fluorescent reporter at 10 uM by fluorescence based assay relative to control; outline: as §3

| IC50 [7] [µM] | IC50 (MDA-MB-231 [15]) [µM] | IC50 (DU-145 [16]) [µM] | IC50 (PC-3 [20]) [µM] | Structure (SMILES) | Activity (PC-3 [1]) [%] | Activity (PC-3 [2]) | Ratio (PC-3 [3]) | Activity (PC-3 [5]) [%] | Activity (PC-3 [6]) [%] | Activity (PC-3 [9]) | Activity (PC-3 [10]) | Activity (PC-3 [11]) [%] | Activity (PC-3 [12]) | Ratio IC50 (PC-3 [13]) | Activity (PC-3 [14]) | IC50 (HGC-27) [µM] | Activity (PC-3 [17]) | Activity (PC-3 [18]) [%] | Activity (PC-3 [19]) [%] | Ratio IC50 (MDA-MB-231 [21]) | other results |
| --- | --- | --- | --- | --- | --- | --- | --- | --- | --- | --- | --- | --- | --- | --- | --- | --- | --- | --- | --- | --- | --- |
| 8.81 | 11.4 | 8.92 | 3.15 | COc1cc(/C=C/C(=O)/C=C/c2c[nH]c3ccccc23)cc(OC)c1OC | 29.87 | Active | 0.132 | 3.46 | 27.04 | Active | Active | 4.74 | Active | 3.9 | Active | 8.65 | Active | 58.47 | 58.52 | 1.4 | Activity (PC-3 [4]): 31.42%; Activity (PC-3 [8]): 5.99%; IC50 (4T1): 9.79 µM; IC50 (A549): 8.01 µM; IC50 (RWPE-1): 6.42 µM; IC50 (BT-549 [22]): 8.72 µM; Ratio IC50 (DU-145 [23]): 3.2; Activity (PC-3 [24]): 51.68%; Activity (PC-3 [25]): 10.04%; Activity (PC-3 [26]): Active; Ratio IC50 (BT-549 [27]): 2.8; Activity (PC-3 [28]): Active; Activity (PC-3 [29]): Active; IC50 (HeLa): 3.31 µM; Activity (PC-3 [30]): 8.94%; Activity (PC-3 [31]): 6.2%; inhibition (Sus scrofa): 57.3% |
| 10.2 | 6.02 | 7.71 | 6.34 | COc1ccc(OC)c(/C=C/C(=O)/C=C/c2c[nH]c3ccccc23)c1 | 55.93 | Active | 0.135 | 1.31 | 57.54 | Active | Active | 0.6 | Active | 1.9 | Active | 5.21 | Active | 38.65 | 41.11 | 2.6 | IC50 (4T1): 16.1 µM; IC50 (A549): 19 µM; IC50 (RWPE-1): 18.6 µM; IC50 (BT-549 [22]): 8.34 µM; Ratio IC50 (DU-145 [23]): 3.7; Activity (PC-3 [26]): Active; Ratio IC50 (BT-549 [27]): 2.9; Activity (PC-3 [28]): Active; Activity (PC-3 [29]): Active; IC50 (HeLa): 6.59 µM; Activity (PC-3 [30]): 2.43%; Activity (PC-3 [31]): 1.36%; inhibition (Sus scrofa): 51.7% |
